Reference: ChEMBL document CHEMBL4177549, “Malonylginsenosides with Potential Antidiabetic Activities from the Flower Buds of Panax ginseng” (J Nat Prod, 2017)
Active and inactive are the calls of the source. The calls are words filed in the database; no cut-off is given here.

What was measured:
AMPK alpha2/beta1/gamma1 = AMPK alpha2/beta1/gamma1 (Homo sapiens, UniProt P54619+P54646+Q9Y478); assay: Activation of recombinant AMPKalpha2beta1gamma1 (unknown origin) expressed in Escherichia coli BL21 in presence of CaMKKbeta (unknown origin) incubated for 45 mins in presence of substrate-1 peptide and ATP by HTRF assay
[1] = target: T1, AMPK alpha2/beta1/gamma1 (Homo sapiens) (UniProt P54646+P54619+Q9Y478); assay: Activation of recombinant AMPKalpha2beta1gamma1 (unknown origin) expressed in Escherichia coli BL21 in presence of CaMKKbeta (unknown origin) incubated for 45 mins in presence of substrate-1 peptide and ATP by HTRF assay relative to untreated control
L6 [2] = assay: Induction of glucose consumption in differentiated rat L6 cells at 10 uM incubated for 12 hrs in presence of 0.5% bovine serum albumin and low-glucose by glucose oxidase method; assay type: functional, cell-based
Outline: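 L6 myoblasts grown in high-glucose (4500 mg/L) DMEM with 10% FBS, then differentiated to myotubes in high-glucose DMEM with 2% FBS for 4−6 days. Compound added in 0.5% BSA low-glucose (1000 mg/L) DMEM for 12 h. Medium glucose read by glucose oxidase method. Consumption calculated as cell-free blank wells minus wells with cells.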

L6 [3] = assay: Induction of glucose consumption in differentiated rat L6 cells at 20 uM incubated for 12 hrs in presence of 0.5% bovine serum albumin and low-glucose by glucose oxidase method; assay type: functional, cell-based
Outline: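 L6 myoblasts were grown in high-glucose DMEM with 10% FBS and then differentiated into myotubes in 2% FBS for 4−6 days. The myotubes were treated for 12 h in low-glucose (1000 mg/L) DMEM with 0.5% BSA. Medium glucose was measured by glucose oxidase. Consumption was calculated as the glucose in cell-free blank wells minus the glucose in wells with cells.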

[4] = target: T1, AMPK alpha2/beta1/gamma1 (Homo sapiens); assay: Activation of recombinant AMPKalpha2beta1gamma1 (unknown origin) expressed in Escherichia coli BL21 in presence of CaMKKbeta (unknown origin) at 10 uM incubated for 45 mins in presence of substrate-1 peptide and ATP by HTRF assay relative to untreated control

T1 sequence (P54619 whole entry partner): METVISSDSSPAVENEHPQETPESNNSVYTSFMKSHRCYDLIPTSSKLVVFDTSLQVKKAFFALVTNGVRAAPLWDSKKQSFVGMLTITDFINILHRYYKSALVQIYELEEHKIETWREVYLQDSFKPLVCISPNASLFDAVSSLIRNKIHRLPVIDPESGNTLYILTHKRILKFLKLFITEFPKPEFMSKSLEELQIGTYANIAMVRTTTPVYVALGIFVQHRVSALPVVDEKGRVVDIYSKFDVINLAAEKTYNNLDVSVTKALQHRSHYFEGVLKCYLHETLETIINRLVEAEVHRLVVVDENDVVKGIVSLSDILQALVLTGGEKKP
T1 sequence (P54646 whole entry): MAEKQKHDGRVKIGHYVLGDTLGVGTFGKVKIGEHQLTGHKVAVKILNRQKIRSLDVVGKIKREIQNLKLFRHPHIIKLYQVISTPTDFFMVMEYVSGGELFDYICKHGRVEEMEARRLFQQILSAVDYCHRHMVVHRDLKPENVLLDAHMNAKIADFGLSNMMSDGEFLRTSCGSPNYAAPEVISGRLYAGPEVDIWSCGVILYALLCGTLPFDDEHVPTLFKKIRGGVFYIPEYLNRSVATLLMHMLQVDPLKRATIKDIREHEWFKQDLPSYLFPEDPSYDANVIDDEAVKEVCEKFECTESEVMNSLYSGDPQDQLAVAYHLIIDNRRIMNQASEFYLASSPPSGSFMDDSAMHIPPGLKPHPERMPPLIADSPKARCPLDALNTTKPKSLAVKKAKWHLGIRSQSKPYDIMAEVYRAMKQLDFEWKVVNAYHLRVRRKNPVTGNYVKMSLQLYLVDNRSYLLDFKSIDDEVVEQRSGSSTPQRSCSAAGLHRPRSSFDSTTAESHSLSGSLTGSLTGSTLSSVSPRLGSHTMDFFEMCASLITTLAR
T1 sequence (Q9Y478 2-270 partner limits assumed): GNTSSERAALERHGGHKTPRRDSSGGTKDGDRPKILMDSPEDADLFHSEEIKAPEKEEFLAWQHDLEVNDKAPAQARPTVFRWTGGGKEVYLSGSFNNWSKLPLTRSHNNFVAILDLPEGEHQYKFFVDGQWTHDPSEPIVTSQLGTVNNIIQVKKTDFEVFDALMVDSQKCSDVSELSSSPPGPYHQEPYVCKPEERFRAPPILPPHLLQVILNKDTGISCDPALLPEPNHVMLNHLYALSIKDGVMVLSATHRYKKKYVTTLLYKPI
Chain of AMPK alpha2/beta1/gamma1 (P54646 whole entry): as the sequence (P54646 whole entry) above
Chain of AMPK alpha2/beta1/gamma1 (P54619 whole entry): as the sequence (P54619 whole entry partner) above
Chain of AMPK alpha2/beta1/gamma1 (Q9Y478 whole entry): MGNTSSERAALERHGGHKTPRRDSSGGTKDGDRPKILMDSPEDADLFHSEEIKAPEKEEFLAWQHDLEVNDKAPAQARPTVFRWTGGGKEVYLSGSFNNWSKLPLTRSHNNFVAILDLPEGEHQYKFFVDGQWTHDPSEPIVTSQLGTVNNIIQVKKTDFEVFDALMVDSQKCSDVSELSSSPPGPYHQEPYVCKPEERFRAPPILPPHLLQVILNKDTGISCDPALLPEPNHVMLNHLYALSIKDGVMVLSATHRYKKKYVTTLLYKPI

| SMILES | EC50 (AMPK alpha2/beta1/gamma1) [nM] | fold change (FC) [1] | Activity [4] | Activity (L6 [2]) | Activity (L6 [3]) |
| --- | --- | --- | --- | --- | --- |
| CC(C)=CCC[C@](C)(O[C@@H]1O[C@H](CO[C@@H]2OC[C@H](O)[C@H](O)[C@H]2O)[C@@H](O)[C@H](O)[C@H]1O)[C@H]1CC[C@]2(C)[C@@H]1[C@H](O)C[C@@H]1[C@@]3(C)CC[C@H](O[C@@H]4O[C@H](CO)[C@@H](O)[C@H](O)[C@H]4O[C@@H]4O[C@H](CO)[C@@H](O)[C@H](O)[C@H]4O)C(C)(C)[C@@H]3CC[C@]12C [GINSENOSIDE RB2] | 16.8 | 4.7 |  | Active | Active |
| CC(C)=CCC[C@](C)(O[C@@H]1O[C@H](CO[C@@H]2OC[C@H](O)[C@H](O)[C@H]2O)[C@@H](O)[C@H](O)[C@H]1O)[C@H]1CC[C@]2(C)[C@@H]1[C@H](O)C[C@@H]1[C@@]3(C)CC[C@H](O[C@@H]4O[C@H](CO)[C@@H](O)[C@H](O)[C@H]4O[C@@H]4O[C@H](COC(=O)CC(=O)O)[C@@H](O)[C@H](O)[C@H]4O)C(C)(C)[C@@H]3CC[C@]12C |  |  |  |  | Active |
| CC(C)=CCC[C@](C)(O[C@@H]1O[C@H](CO)[C@@H](O)[C@H](O)[C@H]1O)[C@H]1CC[C@]2(C)[C@@H]1[C@H](O)C[C@@H]1[C@@]3(C)CC[C@H](O[C@@H]4O[C@H](CO)[C@@H](O)[C@H](O)[C@H]4O[C@@H]4O[C@H](CO)[C@@H](O)[C@H](O)[C@H]4O)C(C)(C)[C@@H]3CC[C@]12C [GINSENOSIDE RD] | 16.8 to 2800 |  |  |  |  |
| COc1ccc2cc3[n+](cc2c1OC)CCc1cc2c(cc1-3)OCO2 |  |  | Active |  |  |
| CC(C)=CCC[C@](C)(O[C@@H]1O[C@H](CO)[C@@H](O)[C@H](O)[C@H]1O)[C@H]1CC[C@]2(C)[C@@H]1[C@H](O)C[C@@H]1[C@@]3(C)CC[C@H](O)C(C)(C)[C@@H]3[C@@H](O[C@@H]3O[C@H](COC(=O)CC(=O)O)[C@@H](O)[C@H](O)[C@H]3O[C@@H]3O[C@@H](C)[C@H](O)[C@@H](O)[C@H]3O)C[C@]12C |  |  |  |  | Active |
| CC(C)=CCC[C@](C)(O[C@@H]1O[C@H](CO[C@@H]2O[C@H](CO)[C@@H](O)[C@H](O)[C@H]2O)[C@@H](O)[C@H](O)[C@H]1O)[C@H]1CC[C@]2(C)[C@@H]1[C@H](O)C[C@@H]1[C@@]3(C)CC[C@H](O[C@@H]4O[C@H](CO)[C@@H](O)[C@H](O)[C@H]4O[C@@H]4O[C@H](CO)[C@@H](O)[C@H](O)[C@H]4O)C(C)(C)[C@@H]3CC[C@]12C [GINSENOSIDE RB1] | 16.8 to 2800 |  |  |  |  |

Further lines, with some results ahead:

| EC50 (AMPK alpha2/beta1/gamma1) [nM] | fold change (FC) [1] | Activity [4] | SMILES | Activity (L6 [2]) | Activity (L6 [3]) |
| --- | --- | --- | --- | --- | --- |
| 16.8 to 2800 | 1.7 to 4.7 |  | CC(C)=CCC[C@](C)(O[C@@H]1O[C@H](CO[C@@H]2O[C@@H](CO)[C@H](O)[C@H]2O)[C@@H](O)[C@H](O)[C@H]1O)[C@H]1CC[C@]2(C)[C@@H]1[C@H](O)C[C@@H]1[C@@]3(C)CC[C@H](O[C@@H]4O[C@H](CO)[C@@H](O)[C@H](O)[C@H]4O[C@@H]4O[C@H](COC(=O)CC(=O)O)[C@@H](O)[C@H](O)[C@H]4O)C(C)(C)[C@@H]3CC[C@]12C |  |  |
| 16.8 to 2800 | 1.7 to 4.7 |  | CC(C)=CCC[C@](C)(O[C@@H]1O[C@H](CO[C@@H]2O[C@H](CO)[C@@H](O)[C@H](O)[C@H]2O)[C@@H](O)[C@H](O)[C@H]1O)[C@H]1CC[C@]2(C)[C@@H]1[C@H](O)C[C@@H]1[C@@]3(C)CC[C@H](O[C@@H]4O[C@H](CO)[C@@H](O)[C@H](O)[C@H]4O[C@@H]4O[C@H](COC(=O)CC(=O)O)[C@@H](O)[C@H](O)[C@H]4O)C(C)(C)[C@@H]3CC[C@]12C |  |  |
| 16.8 to 2800 | 1.7 to 4.7 |  | CC(C)=CCC[C@](C)(O[C@@H]1O[C@H](CO)[C@@H](O)[C@H](O)[C@H]1O)[C@H]1CC[C@]2(C)[C@@H]1[C@H](O)C[C@@H]1[C@@]3(C)CC[C@H](O[C@@H]4O[C@H](CO)[C@@H](O)[C@H](O)[C@H]4O[C@@H]4O[C@H](CO)[C@@H](OC(=O)CC(=O)O)[C@H](O)[C@H]4O)C(C)(C)[C@@H]3CC[C@]12C |  |  |
| 16.8 to 2800 | 1.7 to 4.7 |  | CC(C)=CCC[C@](C)(O[C@@H]1O[C@H](CO[C@@H]2O[C@H](CO)[C@@H](OC(=O)CC(=O)O)[C@H](O)[C@H]2O)[C@@H](O)[C@H](O)[C@H]1O)[C@H]1CC[C@]2(C)[C@@H]1[C@H](O)C[C@@H]1[C@@]3(C)CC[C@H](O[C@@H]4O[C@H](CO)[C@@H](O)[C@H](O)[C@H]4O[C@@H]4O[C@H](CO)[C@@H](O)[C@H](O)[C@H]4O)C(C)(C)[C@@H]3CC[C@]12C |  |  |
| 16.8 to 2800 | 1.7 to 4.7 |  | CC(C)=CCC[C@](C)(O[C@@H]1O[C@H](CO)[C@@H](O)[C@H](O)[C@H]1O)[C@H]1CC[C@]2(C)[C@@H]1[C@H](O)C[C@@H]1[C@@]3(C)CC[C@H](O[C@@H]4O[C@H](CO)[C@@H](O)[C@H](O)[C@H]4O[C@@H]4O[C@H](COC(=O)CC(=O)O)[C@@H](O)[C@H](O)[C@H]4O)C(C)(C)[C@@H]3CC[C@]12C |  |  |
| 16.8 to 2800 | 1.7 to 4.7 |  | CC(C)=CCC[C@](C)(O[C@@H]1O[C@H](CO[C@@H]2OC[C@H](O)[C@H](O)[C@H]2O)[C@@H](O)[C@H](O)[C@H]1O)[C@H]1CC[C@]2(C)[C@@H]1[C@H](O)C[C@@H]1[C@@]3(C)CC[C@H](O[C@@H]4O[C@H](CO)[C@@H](O)[C@H](O)[C@H]4O[C@@H]4O[C@H](CO)[C@@H](OC(=O)CC(=O)O)[C@H](O)[C@H]4O)C(C)(C)[C@@H]3CC[C@]12C |  |  |
